Values after ≈ are worked out from the molar mass of the structure shown. Active and inactive are the calls of the source. No cut-off for these calls is given here.
What was measured:
[1] = test system: Pseudomonas aeruginosa; assay: Antibacterial activity against Pseudomonas aeruginosa ATCC […] by two fold serial dilution technique; format: functional, organism-based
Outline: (§1)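 Compounds first screened by disk diffusion. Those giving inhibition zones above 15 mm were then tested for bacteriostatic MIC by two-fold serial dilution.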

[2] = test system: Candida albicans; assay: Antifungal activity against Candida albicans after 48 hrs by microtiter broth dilution method; format: functional
Outline: (§2)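 Fungi were grown 24 h at 37 C under 5% CO2 in YPD (1% yeast, 2% peptone, 2% dextrose), then diluted 1:100 in saline and 1:100 in YPD to about 1000 CFU per inoculum. Inocula were added to two-fold serial dilutions in 96-well broth, with drug-free growth and sterility controls. Plates were incubated 48 h at 37 C under 5% CO2. MIC was the lowest concentration without visible turbidity.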

[3] = Cytotoxicity against mouse EAC at 25 to 100 uM after 2 hrs by trypan blue staining based hemocytometer analysis; format: functional, Ehrlich
Outline: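 Ehrlich ascites cells were aspirated aseptically from a donor animal's peritoneal fluid and kept in RPMI 1640 with 10% FBS. Cells were exposed to compounds at three levels (100, 50, 25) prepared in DMSO/RPMI-1640 for 2 h at 37 C in humidified 5% CO2. Viability was scored by trypan blue exclusion on a hemocytometer; untreated control viability exceeded 95%.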

[4] = test system: Staphylococcus aureus; assay: Antibacterial activity against Staphylococcus aureus ATCC 29213 by two fold serial dilution technique; format: functional; outline: as §1
[5] = test system: Bacillus subtilis; assay: Antibacterial activity against Bacillus subtilis ATCC 6633 by two fold serial dilution technique; format: functional; outline: as §1
[6] = test system: Aspergillus fumigatus; assay: Antifungal activity against wild type Aspergillus fumigatus Af293 after 48 hrs by microtiter broth dilution method; format: functional; conditions: Af293, 48 h; outline: as §2

MIC [1] | MIC [2] | MIC [4] | MIC [5] | MIC [6] | SMILES | Activity [3]
inactive | 120 µg/mL (≈ 550 µM) | 31 µg/mL (≈ 142 µM) | 39 µg/mL (≈ 179 µM) | 200 µg/mL (≈ 916 µM) | CC1=C(C)[C@@](C)(C2=CCC(CO)=CC2)CC1 | 79.9%
inactive | 2000 µg/mL (≈ 9250 µM) | 52 µg/mL (≈ 240 µM) | 46 µg/mL (≈ 213 µM) | 2000 µg/mL (≈ 9250 µM) | CC1=C(C)[C@@](C)(c2ccc(CO)cc2)CC1 | –
inactive | 70 µg/mL (≈ 327 µM) | 27 µg/mL (≈ 126 µM) | 35 µg/mL (≈ 163 µM) | 100 µg/mL (≈ 467 µM) | CC1=C(C)[C@@](C)(c2ccc(C=O)cc2)CC1 [ISOLAURELDEHYDE] | 83.1%

SMILES | MIC [1] | MIC [2] | MIC [4] | MIC [5] | MIC [6] | Activity [3]
CC(=O)N1CCN(c2ccc(OCC3COC(Cn4ccnc4)(c4ccc(Cl)cc4Cl)O3)cc2)CC1 (centres undefined) [KETOCONAZOLE] | – | 40 µg/mL (≈ 75.3 µM) | – | – | 40 µg/mL (≈ 75.3 µM) | –
